Experimental findings from ChEMBL document CHEMBL5113397, “Identification, optimization, and biological evaluation of 3-O-β-chacotriosyl ursolic acid derivatives as novel SARS-CoV-2 entry inhibitors by targeting the prefusion state of spike protein” (Eur J Med Chem, 2022) are described below.

pEC50, pKd: −log10 of the molar value.

Data set [1] is described as follows: Cytotoxicity against African green monkey Vero E6 cells assessed as inhibition of cell growth incubated for 48 hrs by MTT assay. The format is toxicity, cell-based, Vero C1008. Particulars: chlorocebus sabaeus. The procedure, abridged:
(§1)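 Monolayers of 293T-ACE2 or Vero E6 cells in DMEM with 10% FBS were PBS-rinsed and exposed to compounds for 48 h. MTT 0.5 mg/mL was then added for 4 h at 37 °C, formazan dissolved in DMSO, and absorbance read at 570 nm.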

Data set [2] is described as follows: Selectivity index, ratio of CC50 for cytotoxicity against African green monkey Vero E6 cells to EC50 for antiviral activity against SARS-CoV-2 Wuhan-Hu-1 infected African green monkey Vero E6 cells. The format is toxicity, cell-based, Vero C1008. Particulars: read-out: Ratio CC50/EC50.
Data set [3] is described as follows: Cytotoxicity against human HEK293T cells overexpressing human ACE2 assessed as inhibition of cell growth incubated for 48 hrs by MTT assay. The format is toxicity, cell-based, HEK-293T. The procedure, abridged:
as §1

A further data set deals with Spike glycoprotein (Severe acute respiratory syndrome coronavirus 2, UniProt P0DTC2). The data set is described as follows: Binding affinity to SARS-CoV-2 Spike trimer protein by SPR analysis. The procedure, abridged:
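Compound photo-crosslinked onto the chip; recombinant S-trimer injected at a series of concentrations in PBST (0.1% Tween 20, pH 7.4). Run at 4 °C, 600 s association, 360 s dissociation, 0.5 µL/s flow. Chip regenerated with glycine-HCl pH 2.0; KD from the SPR signals.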

In data set [4] the test system is SARS-CoV-2. The data set can be described thus: Antiviral activity against SARS-CoV-2 Wuhan-HU-1 infected African green monkey Vero E6 cells preincubated for 1 hrs followed by incubation with virus 1 hr and measured after 24 hrs by fluorescence assay. The format is functional, organism-based. Particulars: Severe acute respiratory syndrome coronavirus 2, Wuhan-HU-1, Vero C1008.

Data set [5] has as its system SARS-CoV-2. The data set is described as follows: Antiviral activity against pseudovirus SARS-CoV-2 spike protein expressed in human HEK293T cells assessed as inhibition of spike protein S2 subunit mediated membrane fusion in African green monkey Vero E6 cells at 2.5 to 20 uM incubated for 0.5 hr and measured after 24 hrs by inverted fluorescence microscopy. Particulars: Severe acute respiratory syndrome coronavirus 2, dose 2.5-20 µM, time 24.5 hrs, DDE = dose-dependent effect. It counts as functional, organism-based. Summed up: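 Effector HEK-293T cells were transfected with GFP/SARS-CoV-2 S plasmid, or an EGFP-only vector as control. They were treated with or without graded compound for 30 min, then overlaid on Vero-E6 target cells seeded 6 h before. After 24 h, three random fields were imaged by inverted fluorescence microscopy.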

Data set [6] deals with SARS-CoV-2. The data set can be described thus: Antiviral activity against SARS-CoV-2 Wuhan-HU-1 infected African green monkey Vero E6 cells assessed as reduction in N-protein expression at 0.55 to 15 uM by indirect immunofluorescence assay. It counts as functional, organism-based. As to conditions: Severe acute respiratory syndrome coronavirus 2, dose 0.55-15 µM, DDE = dose-dependent effect.

On to `COc1ccccc1NC(=O)[C@]12CC[C@@H](C)[C@H](C)[C@H]1C1=CC[C@@H]3[C@@]4(C)CC[C@H](O[C@@H]5O[C@H](CO)[C@@H](O[C@@H]6O[C@@H](C)[C@H](O)[C@@H](O)[C@H]6O)[C@H](O)[C@H]5O[C@@H]5O[C@@H](C)[C@H](O)[C@@H](O)[C@H]5O)C(C)(C)[C@@H]4CC[C@@]3(C)[C@]1(C)CC2`, for which the CC50 at 48 h in data set [1] was more than 100 µM; in data set [3], 43.3 µM. Besides, the selectivity ratio in data set [2] is more than 42. The same molecule had a pKd at Spike glycoprotein of 4.86. For the same molecule, the pEC50 with SARS-CoV-2 [4] is 5.62.

Take `C[C@H]1[C@H](C)CC[C@]2(C(=O)NCc3ccccc3)CC[C@]3(C)C(=CC[C@@H]4[C@@]5(C)CC[C@H](O[C@@H]6O[C@H](CO)[C@@H](O[C@@H]7O[C@@H](C)[C@H](O)[C@@H](O)[C@H]7O)[C@H](O)[C@H]6O[C@@H]6O[C@@H](C)[C@H](O)[C@@H](O)[C@H]6O)C(C)(C)[C@@H]5CC[C@]43C)[C@H]12`: in data set [3], the CC50 at 48 h was more than 100 µM.

`COc1cccc(OC)c1NC(=O)[C@]12CC[C@@H](C)[C@H](C)[C@H]1C1=CC[C@@H]3[C@@]4(C)CC[C@H](O[C@@H]5O[C@H](CO)[C@@H](O[C@@H]6O[C@@H](C)[C@H](O)[C@@H](O)[C@H]6O)[C@H](O)[C@H]5O[C@@H]5O[C@@H](C)[C@H](O)[C@@H](O)[C@H]5O)C(C)(C)[C@@H]4CC[C@@]3(C)[C@]1(C)CC2`: the inhibition result in the data set with SARS-CoV-2 [5] was “Dde”. Further, the CC50 at 48 h in data set [1] and in data set [3] was more than 100 µM each time. Moreover, the selectivity ratio in data set [2] is more than 48.8. The Activity entry in the data set on SARS-CoV-2 [6] is “Dde”. The same molecule gave a pKd on Spike glycoprotein of 6.11. The molecule further had a pEC50 with SARS-CoV-2 [4] of 5.69.

In the case of `COc1ccc(CNC(=O)[C@]23CC[C@@H](C)[C@H](C)[C@H]2C2=CC[C@@H]4[C@@]5(C)CC[C@H](O[C@@H]6O[C@H](CO)[C@@H](O[C@@H]7O[C@@H](C)[C@H](O)[C@@H](O)[C@H]7O)[C@H](O)[C@H]6O[C@@H]6O[C@@H](C)[C@H](O)[C@@H](O)[C@H]6O)C(C)(C)[C@@H]5CC[C@@]4(C)[C@]2(C)CC3)cc1`, the CC50 at 48 h in data set [3] is more than 100 µM.
